≈ marks a conversion by molar mass, not a printed value.
What was measured:
Format in all cases: functional
[1] = tested on: Mycobacterium tuberculosis; experiment: Ratio of MIC for PA-824 to compound MIC for Mycobacterium tuberculosis H37Rv ATCC 27294 harboring pFCA-lux AB gene measured under aerobic condition after 8 days by luminescence analysis
[2] = tested on: Mycobacterium tuberculosis; experiment: Antimicrobial activity against Mycobacterium tuberculosis H37Rv ATCC 27294 harboring pFCA-lux AB gene measured under aerobic condition after 8 days by luminescence analysis; conditions: H37Rv ATCC 27294, 192 h
Summary of the method: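 MABA: replicating M. tb H37Rv exposed to compound aerobically for 8 days. […] Mean of at least two independent determinations ± SD.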

[3] = tested on: Mycobacterium tuberculosis; experiment: Antimicrobial activity against Mycobacterium tuberculosis H37Rv ATCC 27294 harboring pFCA-lux AB gene measured under anaerobic condition after 11 days by luminescence analysis; conditions: H37Rv ATCC 27294, 264 h
Summary of the method: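 LORA: luminescence-based low-oxygen-recovery assay on nonreplicating M. tb, 11-day anaerobic exposure. MIC is the mean of at least two independent determinations ± SD.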

Row | Compound | Ratio [1] | MIC [2] [µM] | MIC [3] [µM]
1 | O=C(Nc1ccc(OC(F)(F)F)cc1)O[C@@H]1COc2nc([N+](=O)[O-])cn2C1 | 4 | 0.12 (≈ 0.0466 µg/mL) | 2.7 (≈ 1.05 µg/mL)
2 | O=C(Cc1ccc(-c2ccc(F)nc2)cc1)N[C@@H]1COc2nc([N+](=O)[O-])cn2C1 | – | 0.68 (≈ 0.27 µg/mL) | > 32
3 | O=C(COc1ccc(-c2ccc(OC(F)(F)F)cc2)cc1)N[C@@H]1COc2nc([N+](=O)[O-])cn2C1 | – | 0.18 (≈ 0.0861 µg/mL) | 25 (≈ 12 µg/mL)
4 | O=C(NCc1ccc(-c2ccc(C(F)(F)F)cc2)cc1)O[C@@H]1COc2nc([N+](=O)[O-])cn2C1 | – | 0.24 (≈ 0.111 µg/mL) | > 32
5 | O=C(Cc1ccc(OC(F)(F)F)cc1)N[C@@H]1COc2nc([N+](=O)[O-])cn2C1 | – | 0.27 (≈ 0.104 µg/mL) | 21 (≈ 8.11 µg/mL)
6 | O=C(Nc1ccc(-c2ccc(OC(F)(F)F)cc2)cc1)O[C@@H]1COc2nc([N+](=O)[O-])cn2C1 | – | 0.05 (≈ 0.0232 µg/mL) | > 32
7 | O=C(Nc1ccc(-c2ccc(F)cc2)cc1)N[C@@H]1COc2nc([N+](=O)[O-])cn2C1 | – | 1.3 (≈ 0.517 µg/mL) | 9.1 (≈ 3.62 µg/mL)
8 | O=C(Nc1cccc(-c2ccc(F)cc2)c1)N[C@@H]1COc2nc([N+](=O)[O-])cn2C1 | – | 0.03 (≈ 0.0119 µg/mL) | 3.8 (≈ 1.51 µg/mL)
9 | O=C(Nc1ccc(-c2ccc(F)nc2)cc1)O[C@@H]1COc2nc([N+](=O)[O-])cn2C1 | – | 0.13 (≈ 0.0519 µg/mL) | 4.3 (≈ 1.72 µg/mL)
10 | O=C(Nc1cccc(-c2ccc(F)nc2)c1)N[C@@H]1COc2nc([N+](=O)[O-])cn2C1 | – | 0.23 (≈ 0.0916 µg/mL) | 15 (≈ 5.98 µg/mL)
11 | O=[N+]([O-])c1cn2c(n1)OC[C@@H](OCc1ccc(OC(F)(F)F)cc1)C2 [PRETOMANID] | – | 0.5 (≈ 0.18 µg/mL) | 2.6 (≈ 0.934 µg/mL)
12 | CN(C(=O)c1cccc(OC(F)(F)F)c1)[C@@H]1COc2nc([N+](=O)[O-])cn2C1 | – | 24 (≈ 9.27 µg/mL) | > 64
